Measured values from ChEMBL document CHEMBL5352427, “Isoquinolone derivatives as lysophosphatidic acid receptor 5 (LPA5) antagonists: Investigation of structure-activity relationships, ADME properties and analgesic effects” (Eur J Med Chem, 2022).
Calls of active or inactive are those of the source. The rule behind the calls is not given here.

What was measured:
Format in all cases: functional, cell-based
[1] = biological target: T1, Lysophosphatidic acid receptor 5 (Homo sapiens, UniProt Q9H1C0); test: Antagonist activity at human LPA5 receptor expressed in RH7777 cells assessed as inhibition of EC80 concentration of hexadecyl LPA-induced calcium mobilization incubated for 15 mins by FLIPR method
T1 sequence (Q9H1C0 whole entry): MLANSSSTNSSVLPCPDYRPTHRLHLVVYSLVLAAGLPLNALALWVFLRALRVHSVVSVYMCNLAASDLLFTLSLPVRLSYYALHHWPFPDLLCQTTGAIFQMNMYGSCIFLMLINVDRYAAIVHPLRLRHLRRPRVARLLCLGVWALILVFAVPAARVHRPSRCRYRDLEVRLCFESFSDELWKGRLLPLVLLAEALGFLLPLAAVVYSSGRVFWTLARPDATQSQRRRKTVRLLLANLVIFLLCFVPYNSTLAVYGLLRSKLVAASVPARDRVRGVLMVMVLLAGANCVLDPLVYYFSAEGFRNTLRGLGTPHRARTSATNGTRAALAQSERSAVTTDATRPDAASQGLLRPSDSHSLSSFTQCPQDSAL

[2] = biological target: T1, Lysophosphatidic acid receptor 5; test: Antagonist activity at human LPA5 receptor expressed in RH7777 cells assessed as inhibition of EC80 concentration of hexadecyl LPA-induced calcium mobilization incubated for 15 mins by FLIPR method relative to hexadecyl LPA; details: filed as antagonist
[3] = biological target: T1, Lysophosphatidic acid receptor 5; test: Antagonist activity at human LPA5 receptor expressed in RH7777 cells assessed as inhibition of EC80 concentration of LPA-induced cAMP accumulation preincubated for 30 mins followed by Eu-cAMP tracer addition and measured after 1 hr by TR-FRET assay relative to hexadecyl LPA; details: filed as antagonist
Procedure, shortened: (§1)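 hLPA5-RH7777 cells, switched to 0.2% FBS medium 20 h prior, lifted with versene, 2,000 cells/well in HBSS/5 mM HEPES/0.1% BSA/0.5 mM IBMX pH 7.4. Compound dilutions with hexadecyl LPA 16:0 EC80 (300 nM) plus forskolin, 30 min room temperature; LANCE Ultra Eu-cAMP tracer/ULight-anti-cAMP 1 h; TR-FRET 665 nm converted to cAMP via standard curve. Three-parameter logistic IC50; ≥3 experiments in duplicate.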

[4] = biological target: T1, Lysophosphatidic acid receptor 5; test: Agonist activity at human LPA5 receptor expressed in RH7777 cells assessed as calcium mobilization incubated for 15 mins by FLIPR method
Procedure, shortened: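 RH7777 cells stably expressing hLPA5, plated 20,000/well in 0.2% FBS medium 18–20 h, loaded 45 min at 37 °C with Calcium 5 dye in HBSS/20 mM HEPES/2.5 mM probenecid pH 7.4. […] Duplicates.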

[5] = biological target: T1, Lysophosphatidic acid receptor 5; test: Antagonist activity at human LPA5 receptor expressed in RH7777 cells assessed as inhibition of EC80 concentration of LPA-induced cAMP accumulation preincubated for 30 mins followed by Eu-cAMP tracer addition and measured after 1 hr by TR-FRET assay; procedure, shortened: as §1

Row | Compound | IC50 [1] | inhibition [2] | inhibition [3] | Activity [4] | IC50 [5] | EC50 [1] | EC50 [5]
1 | COc1cc2c(C(=O)N3CCCCC3)cn(-c3cccc(N(C)C)c3)c(=O)c2cc1OC | 0.087 µM | 104% | 89% | inactive | 0.79 µM | – | –
2 | C#CC1CCN(C(=O)c2cn(-c3cccc(N(C)C)c3)c(=O)c3cc(OC)c(OC)cc23)CC1 | 0.046 µM | 105% | 101% | inactive | – | – | –
3 | COc1cc2c(C(=O)N3CCC(F)CC3)cn(-c3cccc(N(C)C)c3)c(=O)c2cc1OC | 0.079 µM | 102% | 94% | inactive | 0.95 µM | – | –
4 | COc1ccc2c(C(=O)N3CCC(F)CC3)cn(-c3cccc(N(C)C)c3)c(=O)c2c1 | 1.06 µM | 96% | – | inactive | – | – | –
5 | COc1cc2c(C(=O)N3CCC(OC)CC3)cn(-c3cccc(N(C)C)c3)c(=O)c2cc1OC | 0.64 µM | 89% | – | inactive | – | – | –
6 | COc1cc2c(C(=O)N3CCCCC3)cn(-c3ccc4occ(C)c4c3)c(=O)c2cc1OC | 0.048 µM | 105% | 88% | inactive | 0.19 µM | – | –
7 | CC#CC1CCN(C(=O)c2cn(-c3cccc(N(C)C)c3)c(=O)c3cc(OC)c(OC)cc23)CC1 | 0.091 µM | 91% | – | inactive | – | – | –
8 | COc1cc2c(C(=O)N3CCCC(C)C3)cn(-c3cccc(N(C)C)c3)c(=O)c2cc1OC (racemic) | 0.26 µM | 104% | – | inactive | – | – | –
9 | COc1cc2c(C(=O)N3CCCCC3)cn(-c3ccc4ccn(C)c4c3)c(=O)c2cc1OC | 0.064 µM | 104% | 109% | inactive | 0.46 µM | – | –

Results, then the compound that gave them:

Row | IC50 [1] | inhibition [2] | inhibition [3] | Activity [4] | IC50 [5] | EC50 [1] | EC50 [5] | Compound
10 | 0.102 µM | 89% | 92% | inactive | – | – | – | COc1cc2c(C(=O)N3CCC(C#N)CC3)cn(-c3cccc(N(C)C)c3)c(=O)c2cc1OC
11 | 0.2 µM | 103% | 98% | inactive | 0.394 µM | – | – | COc1cc2c(C(=O)N3CCC(F)CC3)cn(-c3cccc(C(C)C)c3)c(=O)c2cc1OC
12 | 0.144 µM | 102% | 100% | inactive | 0.203 µM | – | – | COc1cc2c(C(=O)N3CCC(F)CC3)cn(-c3ccc4occ(C)c4c3)c(=O)c2cc1OC
13 | – | – | – | – | – | 0.015 µM | 0.095 µM | CCCCCCCCCCCCCCCCOC[C@@H](O)COP(=O)(O)O
14 | 0.058 µM | 104% | 94% | – | 0.57 µM | – | – | CCN1CCc2ccc(-n3cc(C(=O)N4CCC(F)CC4)c4cc(OC)c(OC)cc4c3=O)cc21
15 | 0.16 µM | 105% | – | inactive | – | – | – | COc1cc2c(C(=O)N3CCC(C)CC3)cn(-c3cccc(N(C)C)c3)c(=O)c2cc1OC
16 | 1.19 µM | 108% | – | inactive | – | – | – | COc1cc2c(C(=O)N3CCC(c4ccccc4)CC3)cn(-c3cccc(N(C)C)c3)c(=O)c2cc1OC
17 | 0.301 µM | 109% | – | inactive | – | – | – | COc1cc2c(C(=O)N3CCCCCCC3)cn(-c3cccc(N(C)C)c3)c(=O)c2cc1OC
